# Assay results of several laboratories.
# Compare with care: the assays were run in different laboratories.
# Target: Casein kinase I isoform alpha (CSNK1A1, Homo sapiens, UniProt P48729)
# Sequence (P48729 1-304, as in one of the studies): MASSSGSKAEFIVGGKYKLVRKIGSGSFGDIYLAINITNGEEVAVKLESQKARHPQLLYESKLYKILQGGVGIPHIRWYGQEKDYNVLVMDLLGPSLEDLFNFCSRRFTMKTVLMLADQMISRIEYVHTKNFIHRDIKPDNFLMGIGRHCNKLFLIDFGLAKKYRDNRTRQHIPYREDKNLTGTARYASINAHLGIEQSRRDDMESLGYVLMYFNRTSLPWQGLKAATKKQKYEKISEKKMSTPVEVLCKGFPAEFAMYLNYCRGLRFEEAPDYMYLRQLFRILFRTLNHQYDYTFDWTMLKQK
Compound,effect on,mode,method,concentration,quantity,result
c1cc(-c2cnn3cc(-c4ccc(OCCN5CCCCC5)cc4)cnc23)ccn1,binding,,SPR,,kon,2.49e+09 M⁻¹ s⁻¹
CC#CC(=O)N1CCC[C@H]1c1nc(-c2ccc(C(=O)Nc3ccccn3)cc2)c2c(N)nccn12,enzyme activity,inhibitor,,1 µM,inhibition,21%
CCCCC(=O)Nc1ccc(-c2ccc3ncn(CCC)c(=O)c3c2)cn1,binding,,competition with immobilised ligand,0.5 µM,remaining binding,89%
C1=C/COCc2cc(ccc2OCCN2CCCC2)Nc2nccc(n2)-c2cccc(c2)COC/1,binding,,,0.1 µM,remaining binding,85%
COc1ccc2oc(-c3ccc4nc(N)oc4c3)c/c(=N\c3ccccc3NC(=O)CCN)c2c1,binding,,,1 µM,remaining binding,102%
CO[C@@H]1[C@H](N(C)C(=O)c2ccccc2)C[C@H]2O[C@]1(C)n1c3ccccc3c3c4c(c5c6ccccc6n2c5c31)C(=O)NC4,enzyme activity,inhibitor,,1 µM,inhibition,33%
CC(C)S(=O)(=O)c1ccc2nccc(Nc3ccc4sc(C5CCCC5)nc4c3)c2c1,enzyme activity,inhibitor,,1 µM,activity vs control,103%
COc1ccc2[nH]c3c4[nH]c5ccc(OC)cc5c4c4c(c3c2c1)C(=O)NC4=O,binding,,,1 µM,remaining binding,62%
c1cc(Nc2cc(C3CC3)n[nH]2)nc(Nc2ccc3nc[nH]c3c2)n1,binding,,SPR,,kon,5.43e+08 M⁻¹ s⁻¹
C[C@H]1CC[C@H](n2c3cnccc3c3cnc(Nc4ccc5c(n4)CCN(C(=O)CO)C5)nc32)CC1,cell-free assay,,,1 µM,remaining signal,94%
Cc1cc(O)c(-c2ccc([C@@H](C)CN(C)C)cc2)c2c1[nH]c(=O)c1sccc12,enzyme activity,inhibitor,,0.1 µM,inhibition,6.33%
